Source: ChEMBL document CHEMBL3414461, “Clerodane type diterpene as a novel antifungal agent from Polyalthia longifolia var. pendula” (Eur J Med Chem, 2015)
Values after ≈ are worked out from the molar mass of the structure shown. Active and inactive are the calls of the source. The calls are words filed in the database; no cut-off is given here.

Assays:
[1] = test system: Nakaseomyces glabratus; test: Antifungal activity against Candida glabrata NCIM 3237 after 24 to 48 hrs by microbroth dilution method; format: functional
Procedure, shortened: (§1)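 Broth microdilution per CLSI. DMSO stock diluted 1:40 in YPG medium, then two-fold serial dilution across […] range. Inoculum: log-phase yeast cells (~2 × 10^4 cfu/mL) grown in YPG broth, or spores for phytopathogens. Incubated 24–48 h; growth read as absorbance at 600 nm. MIC is the lowest concentration giving >90% growth inhibition versus control; IC50 is the concentration giving 50% inhibition.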

[2] = test system: Neurospora crassa; test: Antifungal activity against Neurospora crassa NCIM 870 after 24 to 48 hrs by microbroth dilution method; format: functional; procedure, shortened: as §1
[3] = test system: Fusarium oxysporum; test: Antifungal activity against Fusarium oxysporum NCIM 1043 after 24 to 48 hrs by microbroth dilution method; format: functional; procedure, shortened: as §1
[4] = test system: Candida albicans; test: Antifungal activity against Candida albicans NCIM 3557 assessed as inhibition of 50% germ tube formation; format: functional
[5] = test system: Aspergillus fumigatus; test: Antifungal activity against Aspergillus fumigatus NCIM 902 after 24 to 48 hrs by microbroth dilution method; format: functional; procedure, shortened: as §1
[6] = test system: Cryptococcus neoformans; test: Antifungal activity against Cryptococcus neoformans NCIM 3542 after 24 to 48 hrs by microbroth dilution method; format: functional; procedure, shortened: as §1
[7] = Cytotoxicity against sheep RBC assessed as haemolytic activity at 1200 uM after 2 hrs by spectrophotometry; format: cell-based, Ovis aries, Erythrocyte; settings: sheep red blood cells, read-out: Activity
Procedure, shortened: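 Sheep RBCs washed with PBS (pH 7.0), resuspended to a 4% suspension, mixed 1:1 with PBS containing test compound. Incubated 37 °C for 2 h, centrifuged 2000 rpm for 5 min, supernatant absorbance read at 545 nm. PBS set as 0% lysis and 0.1% Triton X-100 as 100%. Percent haemolysis calculated relative to these; triplicates averaged.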

[8] = test system: Aspergillus niger; test: Antifungal activity against Aspergillus niger NCIM 628 after 24 to 48 hrs by microbroth dilution method; format: functional; procedure, shortened: as §1
[9] = test system: Candida albicans; test: Antifungal activity against Candida albicans NCIM 3471 after 24 to 48 hrs by microbroth dilution method; format: functional; procedure, shortened: as §1
[10] = test system: Candida albicans; test: Antifungal activity against Candida albicans NCIM 3557 after 24 to 48 hrs by microbroth dilution method; format: functional; procedure, shortened: as §1
[11] = test system: Candida albicans; test: Induction of ROS generation in Candida albicans NCIM 3557 at 25.2 to 100.6 uM after 60 mins by DCFH-DA staining-based fluorescence assay; format: functional, organism-based
[12] = test system: Candida albicans; test: Induction of ROS generation in Candida albicans NCIM 3557 at 50.3 to 201.2 uM after 200 mins by DHR123 staining-based fluorescence assay; format: functional, organism-based
Procedure, shortened: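 1×10^6 C. albicans NCIM3557 cells grown in YPG broth with compound at 37 °C for 200 min. Cells washed, then DHR123 added at […] final (from ethanol stock) in PBS for 30 min. Cells washed, resuspended in PBS, and fluorescence read (ex 480/em 525 nm) by epifluorescence microscopy. Untreated cells served as negative control and H2O2-treated cells as positive control.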

Row | SMILES | MIC90 [1] [µM] | MIC90 [2] [µM] | MIC90 [3] [µM] | Concentration for 50% inhibition of germ tube formation (IC50) [4] [µM] | MIC90 [5] [µM] | MIC90 [6] [µM] | hemolysis at 2 h, 1200 µM [7] [%] | MIC90 [8] [µM] | MIC90 [9] [µM] | MIC90 [10] [µM] | Activity [11] | Activity [12]
1 | CC(=O)OC1OC(=O)C=C1CC[C@@]1(C)[C@H](C)CC[C@@]2(C)C(C)=CCC[C@H]12 (mixture of isomers) | > 600 | > 600 | > 600 | 177.8 | > 600 | > 600 | < 15 | > 600 | > 600 | > 600 | – | –
2 | C[C@@H]1CC[C@]2(C)[C@H](CC[C@@H]3O[C@@]32C)[C@@]1(C)CCC1=CC(=O)O[C@@H]1O | > 600 | > 600 | > 600 | 191.6 | > 600 | > 600 | < 15 | > 600 | > 600 | > 600 | – | –
3 | CC1=CCC[C@@H]2[C@@](C)(CCC3=CC(=O)O[C@@H]3O)[C@H](C)CC[C@@]12C | 805 (≈ 256 µg/mL) | 201 (≈ 64.1 µg/mL) | 805 (≈ 256 µg/mL) | 25.14 | 805 (≈ 256 µg/mL) | 101 (≈ 32 µg/mL) | < 15 | 805 (≈ 256 µg/mL) | 805 (≈ 256 µg/mL) | 50.3 (≈ 16 µg/mL) | Active | Active
4 | CC1=CCC[C@@H]2[C@@](C)(CCC3=CC(=O)OC3OC(=O)OC(C)(C)C)[C@H](C)CC[C@@]12C (mixture of isomers) | > 600 | > 600 | > 600 | 153.1 | > 600 | > 600 | < 15 | > 600 | > 600 | > 600 | – | –
